Measured values gathered from unrelated publications.
Each line is one published result; the experiments were not run side by side.
Organism: Plasmodium falciparum
Read-out: parasite growth

SMILES | assay | system | conditions | IC50
CCCCCCCCCCOc1cc2c(O)c(C(=O)OCC)cnc2cc1OCC | SYBR Green | 3D7 | blood stage | < 0.0057 µM
Clc1ccc2c(c1)nc(NCCNCc1ccccc1)n2Cc1ccccc1 |  | K1 | drug-resistant strain, blood stage | 0.212 µM
COC1=CC(c2cccn2C)=NC1=Cc1ccc(CCCCCCCCCC(C)O)[nH]1 (stereo not shown) |  | 7G8 | drug-resistant strain, blood stage | 1 µM
CCN(CC)CCCC(C)Nc1ccnc2cc(Cl)ccc12 (stereo not shown) |  | K1 | drug-resistant strain, blood stage | 0.28 µM
CCN(CC)CCCC(C)Nc1ccnc2cc(Cl)ccc12 (stereo not shown) |  | W2 | 72 h, drug-resistant strain | 0.36 µM
OC(c1cc(C(F)(F)F)nc2c(C(F)(F)F)cccc12)C1CCCCN1 (stereo not shown) |  |  | blood stage | 0.0372 µM
CCN(CC)CCCC(C)Nc1ccnc2cc(Cl)ccc12 (stereo not shown) |  | W2 | drug-resistant strain, blood stage | 0.1 µg/mL
COC1=CC(c2ccc[nH]2)=NC1=Cc1ccc(CCCCCCCCCCCCO)[nH]1 |  | DD2 | drug-resistant strain, blood stage | 0.023 µM
COc1cc(CO)c(-c2ccc3c(c2O)[C@@H](C)N[C@H](C)C3)c2cccc(O)c12 | SYBR Green | W2 | drug-resistant strain, blood stage | 0.303 µM
COC1=CC(c2ccco2)=NC1=Cc1ccc(CCCCCCCCCC(C)O)[nH]1 (stereo not shown) |  | DD2 | drug-resistant strain, blood stage | > 2.5 µM
C[C@@H]1CC[C@H]2[C@@H](C)C(=O)O[C@@H]3O[C@@]4(C)CC[C@@H]1[C@]32OO4 |  | D6 | blood stage | 0.005 µg/mL
NCCCNc1nc2cc(Br)ccc2n1Cc1ccccc1 |  | K1 | drug-resistant strain, blood stage | 1.01 µM
O=C(Nc1ccc(F)cc1C(=O)O)c1ccc(-c2ccccc2)cc1 | resazurin | NF54 | 48 h, gametocyte | 0.00943 µM
CCN(CC)CCCC(C)Nc1ccnc2cc(Cl)ccc12 (stereo not shown) |  | W2 | 72 h, drug-resistant strain, blood stage | 0.1 µg/mL
COC1=CC(c2ccc[nH]2)=NC1=Cc1ccc(CCCCCCCCCCO)[nH]1 |  | 7G8 | drug-resistant strain, blood stage | 0.168 µM
CCN(CC)CCCC(C)Nc1ccnc2cc(Cl)ccc12 (stereo not shown) |  | 3D7 | blood stage | 0.011 µM
CCN(CC)CCCC(C)Nc1ccnc2cc(Cl)ccc12 (stereo not shown) |  | W2 | drug-resistant strain | 0.31 µM
CCc1ccc(C2=NC(=Cc3ccc(CCCCCCCCCC(C)O)[nH]3)C(OC)=C2)[nH]1 (stereo not shown) |  | 7G8 | drug-resistant strain, blood stage | 0.024 µM
Brc1ccc2c(c1)nc(N1CCNCC1)n2Cc1ccccc1 |  | K1 | drug-resistant strain, blood stage | 0.064 µM
CC1=C(C)C(c2ccc[nH]2)=NC1=Cc1ccc(CCCCCCCCCC(C)O)[nH]1 (stereo not shown) |  | 7G8 | drug-resistant strain, blood stage | 0.627 µM
FC(F)(F)c1ccc2c(c1)nc(N1CCNCC1)n2Cc1ccccc1 |  | K1 | drug-resistant strain, blood stage | 0.415 µM
COC1=CC(c2ccc[nH]2)=NC1=Cc1ccc(CCCCCCCCCCCO)[nH]1 |  | 7G8 | drug-resistant strain, blood stage | 0.093 µM
Clc1ccc2c(N3CCN(CCCN4CCN(c5ccnc6cc(Cl)ccc56)CC4)CC3)ccnc2c1 |  | 3D7 | blood stage | 0.0044 µM
NC1CCN(c2nc3cc(Cl)ccc3n2Cc2ccccc2)CC1 |  | K1 | drug-resistant strain, blood stage | 0.014 µM
CCN(CC)CCCC(C)Nc1ccnc2cc(Cl)ccc12 (stereo not shown) |  | 7G8 | drug-resistant strain, blood stage | 0.063 µM
